We go through 14 molecules from ChEMBL document CHEMBL2163237, “Molecular determinants of selectivity and efficacy at the dopamine D3 receptor” (J Med Chem, 2012).

In general, Emax refers to the greatest response seen or fitted, relative to the assay's reference. Usually Ki stands for a measure of affinity in units of concentration, obtained from inhibition or displacement.

Experiment [1] deals with T1, D(3) dopamine receptor (Homo sapiens, UniProt P35462). The experiment can be described thus: Partial agonist activity at human D3 receptor expressed in HEK293T cells coexpressing GalphaoA-91-Rluc8 and mVenus-Gbeta1gamma2 after 2 mins by bioluminescence resonance energy transfer assay relative to dopamine. In kind it is functional, cell-based. The following applies: HEK-293T. Summed up:
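Human D3R transiently co-transfected (PEI) into HEK-293T cells with GαoA-RLuc8 and split-mVenus Gβ1/Gγ2; assayed ~48 h post-transfection. Cells in PBS/0.1% glucose at room temperature (40 µg protein/well), coelenterazine h 5 µM for 8 min, ligand for 2 min; BRET1 ratio 510–540/485 nm.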

Another experiment is filed under the species Homo sapiens. Nature of the experiment: Selectivity ratio of Ki for human D2L receptor to Ki for human D3 receptor.
Experiment [2] concerns the target T1, D(3) dopamine receptor. Nature of the experiment: Displacement of [125I]IABN from human D3 receptor expressed in HEK293 cells after 60 mins by gamma counting analysis. Format: cell-based. Summed up: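 Competitor spanned 5 orders of magnitude. Nonspecific binding defined with 15 µM (+)-butaclamol. Filtration with cold wash, then gamma counting. Single-site IC50 converted to Ki by Cheng-Prusoff. Mean of ≥3 independent experiments.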

In another experiment the target is D(2) dopamine receptor (Homo sapiens, UniProt P14416). Nature of the experiment: Displacement of [125I]IABN from human D2L receptor expressed in HEK293 cells after 60 mins by gamma counting analysis. Format: cell-based. The method in brief: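 Competitor spanned 5 orders of magnitude. Filtration with cold wash, then gamma counting. Single-site IC50 converted to Ki by Cheng-Prusoff. Mean of ≥3 independent experiments.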
For orientation: Loss of bound radioactivity is the signal in a displacement assay; it reports binding, not function.

D(2) dopamine receptor, sequence (P14416 whole entry): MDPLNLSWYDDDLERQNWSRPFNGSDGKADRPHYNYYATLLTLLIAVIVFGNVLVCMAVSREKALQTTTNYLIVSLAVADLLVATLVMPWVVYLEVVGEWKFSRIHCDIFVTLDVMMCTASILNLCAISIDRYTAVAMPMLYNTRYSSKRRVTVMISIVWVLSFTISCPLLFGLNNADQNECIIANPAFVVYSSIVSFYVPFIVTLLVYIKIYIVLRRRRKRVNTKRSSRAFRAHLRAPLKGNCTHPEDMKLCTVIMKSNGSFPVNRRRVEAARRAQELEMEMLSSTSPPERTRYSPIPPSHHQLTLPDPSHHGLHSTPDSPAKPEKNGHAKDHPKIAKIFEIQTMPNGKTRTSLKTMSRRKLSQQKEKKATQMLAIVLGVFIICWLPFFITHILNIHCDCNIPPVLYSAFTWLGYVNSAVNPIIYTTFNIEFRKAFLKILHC
T1 sequence (P35462 whole entry): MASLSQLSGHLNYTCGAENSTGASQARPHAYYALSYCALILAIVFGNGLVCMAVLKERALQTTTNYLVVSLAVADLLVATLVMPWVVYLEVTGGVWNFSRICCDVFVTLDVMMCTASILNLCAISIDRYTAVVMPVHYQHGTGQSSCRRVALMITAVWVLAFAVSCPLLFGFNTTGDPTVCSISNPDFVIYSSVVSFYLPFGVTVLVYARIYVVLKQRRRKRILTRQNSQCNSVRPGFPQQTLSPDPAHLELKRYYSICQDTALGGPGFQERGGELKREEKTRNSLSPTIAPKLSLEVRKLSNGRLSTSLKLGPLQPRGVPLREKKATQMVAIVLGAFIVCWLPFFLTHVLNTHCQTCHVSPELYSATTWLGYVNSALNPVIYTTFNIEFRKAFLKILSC

As to `COc1ccccc1N1CCN(CCCCNC(=O)c2cc3ccccc3[nH]2)CC1`, the Emax at D(3) dopamine receptor [1] was 8.38%.

As for `OCCN1CCN(c2cccc(Cl)c2Cl)CC1`, the Ratio Ki in the experiment listed under Homo sapiens came to 1.75. Moreover, the inhibitory constant (Ki) came out at 36.3 nM on D(3) dopamine receptor [2] and 63.7 nM on D(2) dopamine receptor.

For the molecule `COc1ccccc1N1CCN(C)CC1`, the Ratio Ki in the experiment filed under Homo sapiens was determined as 0.45. The Ki at D(3) dopamine receptor [2] is 590 nM; at D(2) dopamine receptor, 265 nM.

As to `CCCN1CCN(c2cccc(Cl)c2Cl)CC1`, the Ratio Ki in the experiment filed under Homo sapiens was determined as 0.82. For the same molecule, the inhibitory constant (Ki) at D(3) dopamine receptor [2] was determined as 6.3 nM; at D(2) dopamine receptor, 5.2 nM.

`O=C(NCCCCN1CCN(c2cccc(Cl)c2Cl)CC1)c1cc2ccccc2[nH]1` returned a maximal effect (Emax) at D(3) dopamine receptor [1] of 16%. The affinity at D(3) dopamine receptor [2], expressed as Ki, was 1.4 nM.

Regarding `CCCCN1CCN(c2cccc(Cl)c2Cl)CC1`, the Ratio Ki in the experiment listed under Homo sapiens was determined as 1.79. For the same molecule, the inhibition constant Ki was 1.9 nM on D(3) dopamine receptor [2] and 3.4 nM at D(2) dopamine receptor.

Take `COc1ccccc1N1CCNCC1`: the Ratio Ki in the experiment filed under Homo sapiens is 0.3. Also, the figures for the Ki at D(3) dopamine receptor [2] and at D(2) dopamine receptor were 2260 nM and 680 nM, respectively.

As to `CCC(=O)NCCCCN1CCN(c2cccc(Cl)c2Cl)CC1`, in the experiment filed under Homo sapiens, the Ratio Ki stood at 3.25. Further, the Ki on D(3) dopamine receptor [2] worked out at 4.8 nM; at D(2) dopamine receptor, 15.6 nM.

Take `CCCCN1CCN(c2ccccc2OC)CC1`: the Ratio Ki in the experiment listed under Homo sapiens was found to be 0.86. For the same molecule, the inhibitory constant (Ki) at D(3) dopamine receptor [2] was determined as 23.9 nM; at D(2) dopamine receptor, 20.6 nM.

With `CCCCNC(=O)c1cc2ccccc2[nH]1`, the Ki on D(3) dopamine receptor [2] was found to be 21500 nM.

Consider `CN1CCN(c2cccc(Cl)c2Cl)CC1`, for which the Ratio Ki in the experiment filed under Homo sapiens was 0.84. In addition, the Ki on D(3) dopamine receptor [2] was found to be 54.6 nM; on D(2) dopamine receptor it was 45.9 nM.

For the molecule `CCC(=O)NCCCCN1CCN(c2ccccc2OC)CC1`, in the experiment listed under Homo sapiens, the Ratio Ki was 2.18. Further, the inhibitory constant (Ki) was determined as 38.6 nM on D(3) dopamine receptor [2] and 84 nM on D(2) dopamine receptor.

The molecule `O=C(NCC[C@@H](O)CN1CCN(c2cccc(Cl)c2Cl)CC1)c1cc2ccccc2[nH]1` yielded a maximum response (Emax) at D(3) dopamine receptor [1] of 20.6%.

For `Clc1cccc(N2CCNCC2)c1Cl`, the Ratio Ki in the experiment listed under Homo sapiens was determined as 0.69. Moreover, the figures for the Ki at D(3) dopamine receptor [2] and at D(2) dopamine receptor were 197 nM and 137 nM, respectively.
